This sample holds only a part of the variants without activity.
B1: tRNA (parent)
chain: GUUCCGUUGGCGUAAUGGUAACGCGUCUCCCUCCUAAGGAGAAGACUGCGGGUUCGAGUCCCGUACGGAACG

Variants of: B1
Assay: yeast fitness relative to wild type (ratio to wild type); higher = fitter; tRNA-Arg(CCU), competitive growth, 37 C, YPD
Procedure, shortened: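 Genotype frequency changes were the basis for Darwinian fitness relative to wild type. The frequencies came from 100-nucleotide paired-end sequencing of gene amplicons from the start population and each end population of pooled yeast strains with tRNA-Arg(CCU) gene variants at the native locus. Competition ran in YPD at 37°C for 24 hours in six replicates, genotypes needed ≥ 100 starting reads, and estimates < 0.5 were set to 0.5.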
With C5G C11A A15G G18A A42U the yeast fitness was ≤ 0.5.
In the case of C5G C11A A15G G18A C30G U54C, the yeast fitness is reported as ≤ 0.5.
With C5G C11A A20U C29A A37C the yeast fitness was ≤ 0.5.
With C5G C11A A21G the yeast fitness was 0.581.
In the case of C5G C11A C22G A36U G63A, the yeast fitness is reported as ≤ 0.5.
With C5G C11A C29G C33U G50A the yeast fitness was ≤ 0.5.
For C5G C11A U26C A40U U64C, the yeast fitness was ≤ 0.5.
In the case of C5G C11G A14C U35G A45C U47C U64A, the yeast fitness is reported as ≤ 0.5.
In the case of C5G C11G A14U A15U G56A U59G, the yeast fitness is reported as ≤ 0.5.
For C5G C11G A15U A70U, the yeast fitness was ≤ 0.5.
In the case of C5G C11G A15U C55A, the yeast fitness is reported as ≤ 0.5.
C5G C11G A21C U28G C66U gave a yeast fitness of 0.605.
In the case of C5G C11G A70U, the yeast fitness is reported as ≤ 0.5.
For C5G C11G C24U C62A, the yeast fitness was 0.584.
Variant C5G C11G C30U C31U A57G has a yeast fitness of 0.8.
With C5G C11G C30U C31U A57G G63A the yeast fitness was ≤ 0.5.
In the case of C5G C11G C34U C55U G67C, the yeast fitness is reported as ≤ 0.5.
With C5G C11G C62U the yeast fitness was ≤ 0.5.
In the case of C5G C11G G12A A37C G50A, the yeast fitness is reported as 0.533.
In the case of C5G C11G G44A G50C U54C C61U A69U A70C, the yeast fitness is reported as ≤ 0.5.
For C5G C11G U35G A42G G56C, the yeast fitness was ≤ 0.5.
For C5G C11U A14U A37U A45C, the yeast fitness was ≤ 0.5.
In the case of C5G C11U A37C A43G G50A, the yeast fitness is reported as ≤ 0.5.
In the case of C5G C11U A37C A57G, the yeast fitness is reported as ≤ 0.5.
Work on C5G C11U A37C C49U yielded a yeast fitness of 0.609.
In the case of C5G C11U A37C C49U C60A, the yeast fitness is reported as 0.557.
In the case of C5G C11U A37C C49U C60A C66G, the yeast fitness is reported as 0.685.
For C5G C11U A37C U64C, the yeast fitness was 0.609.
In the case of C5G C11U A37U, the yeast fitness is reported as ≤ 0.5.
In the case of C5G C11U A42G C49U A69C A70G, the yeast fitness is reported as ≤ 0.5.
C5G C11U A42G C49U A70U gave a yeast fitness of 0.588.
In the case of C5G C11U A42G C49U C66U G67A, the yeast fitness is reported as ≤ 0.5.
In the case of C5G C11U A70C, the yeast fitness is reported as ≤ 0.5.
In the case of C5G C11U C30U A36C G58A G67C, the yeast fitness is reported as ≤ 0.5.
With C5G C11U C60G the yeast fitness was ≤ 0.5.
In the case of C5G C11U C61G, the yeast fitness is reported as ≤ 0.5.
With C5G C11U G17A A20C C49G the yeast fitness was ≤ 0.5.
Variant C5G C11U G25A has a yeast fitness of 0.787.
In the case of C5G C11U G25C G52U A70C, the yeast fitness is reported as ≤ 0.5.
For C5G C11U G48C C49A A57C, the yeast fitness was ≤ 0.5.
Work on C5G C11U G67C yielded a yeast fitness of 0.699.
Work on C5G C11U U19C G41C yielded a yeast fitness of 0.536.
For C5G C22A, the yeast fitness was 0.766.
In the case of C5G C22A A42C, the yeast fitness is reported as ≤ 0.5.
With C5G C22A A42U G48A C62A the yeast fitness was ≤ 0.5.
Work on C5G C22A A43G yielded a yeast fitness of 0.557.
Work on C5G C22A A69C yielded a yeast fitness of 0.603.
C5G C22A C33G gave a yeast fitness of 0.61.
In the case of C5G C22A U26C C33G U35A, the yeast fitness is reported as ≤ 0.5.
C5G C22G gave a yeast fitness of 0.652.
With C5G C22G C31A C49G G63C A69U the yeast fitness was ≤ 0.5.
For C5G C22G C55G A70U, the yeast fitness was ≤ 0.5.
Work on C5G C22G C55G G63C yielded a yeast fitness of 0.679.
In the case of C5G C22G C55U, the yeast fitness is reported as ≤ 0.5.
With C5G C22G C66U the yeast fitness was ≤ 0.5.
For C5G C22G G56A, the yeast fitness was 0.788.
In the case of C5G C22G U28A C31G C55A G68C, the yeast fitness is reported as 0.551.
For C5G C22G U47A A70C, the yeast fitness was ≤ 0.5.
Work on C5G C22U yielded a yeast fitness of 0.72.
For C5G C22U A36G A65C, the yeast fitness was ≤ 0.5.
For C5G C22U A57G, the yeast fitness was ≤ 0.5.
In the case of C5G C22U C27U A36G A69C, the yeast fitness is reported as ≤ 0.5.
Work on C5G C22U C27U G41C A57C yielded a yeast fitness of 0.542.
Variant C5G C22U G50U has a yeast fitness of 0.563.
For C5G C22U G56C, the yeast fitness was ≤ 0.5.
With C5G C22U U26C the yeast fitness was ≤ 0.5.
With C5G C22U U28G U54C A65G the yeast fitness was ≤ 0.5.
In the case of C5G C24G A45C A70U, the yeast fitness is reported as ≤ 0.5.
In the case of C5G C24G C29A A43U G68C, the yeast fitness is reported as ≤ 0.5.
Work on C5G C24G C30G C31U U35A A36U yielded a yeast fitness of 0.755.
C5G C24G C30G C31U U35A A36U G44A gave a yeast fitness of 0.832.
With C5G C24G C30G C31U U35A A36U G44A C61U the yeast fitness was 0.67.
With C5G C24G C31U C61A the yeast fitness was ≤ 0.5.
Variant C5G C24G C60G has a yeast fitness of 0.518.
With C5G C24G C61A C62A G68C the yeast fitness was 0.69.
For C5G C24G G41C, the yeast fitness was ≤ 0.5.
Work on C5G C24U yielded a yeast fitness of 0.893.
C5G C24U A36C C49A gave a yeast fitness of 0.577.
For C5G C24U C31A, the yeast fitness was ≤ 0.5.
With C5G C24U C33U A57U A69U the yeast fitness was ≤ 0.5.
For C5G C24U C33U C34U G44A C62G, the yeast fitness was ≤ 0.5.
In the case of C5G C24U C33U C46A, the yeast fitness is reported as ≤ 0.5.
With C5G C24U C61A A70C the yeast fitness was ≤ 0.5.
With C5G C27A C31A A42C the yeast fitness was ≤ 0.5.
C5G C27G gave a yeast fitness of 0.81.
With C5G C27G A43G the yeast fitness was ≤ 0.5.
For C5G C27G A45C, the yeast fitness was ≤ 0.5.
With C5G C27G A57C the yeast fitness was ≤ 0.5.
With C5G C27G A65C A70C the yeast fitness was 0.552.
With C5G C27G C29U C31U A45G C49A C66U the yeast fitness was ≤ 0.5.
With C5G C27G C30U G51C C55A the yeast fitness was ≤ 0.5.
In the case of C5G C27G C33U G56A, the yeast fitness is reported as 0.527.
For C5G C27G C34G, the yeast fitness was ≤ 0.5.
In the case of C5G C27G C61U, the yeast fitness is reported as ≤ 0.5.
With C5G C27G G38C G56C the yeast fitness was ≤ 0.5.
In the case of C5G C27G G44C U59A, the yeast fitness is reported as ≤ 0.5.
In the case of C5G C27G U28A C30U G48A G58A C66U, the yeast fitness is reported as ≤ 0.5.
With C5G C27U A36U C60G the yeast fitness was ≤ 0.5.
With C5G C27U A43U the yeast fitness was 0.54.
With C5G C27U C29G the yeast fitness was ≤ 0.5.
In the case of C5G C27U C31A U35C C55G C66U A70C, the yeast fitness is reported as ≤ 0.5.
With C5G C27U C34U G56C the yeast fitness was 0.646.
In the case of C5G C27U C46U U54C, the yeast fitness is reported as ≤ 0.5.
With C5G C27U C61G the yeast fitness was ≤ 0.5.
For C5G C27U C62U, the yeast fitness was 0.626.
Variant C5G C27U C66U has a yeast fitness of 0.654.
In the case of C5G C27U G41C U53C, the yeast fitness is reported as ≤ 0.5.
In the case of C5G C27U G51A C60G A70G, the yeast fitness is reported as ≤ 0.5.
C5G C27U G56A showed a yeast fitness of 0.619.
With C5G C27U G63A the yeast fitness was ≤ 0.5.
In the case of C5G C27U G67A, the yeast fitness is reported as 0.524.
For C5G C27U U54C, the yeast fitness was 0.747.
C5G C29A gave a yeast fitness of 0.604.
With C5G C29A G48A the yeast fitness was ≤ 0.5.
With C5G C29A G48A A65U the yeast fitness was ≤ 0.5.
For C5G C29A G56A, the yeast fitness was 0.615.
For C5G C29A U32G, the yeast fitness was ≤ 0.5.
With C5G C29A U59A the yeast fitness was ≤ 0.5.
C5G C29G gave a yeast fitness of 0.779.
With C5G C29G A36U the yeast fitness was ≤ 0.5.
C5G C29G A65G showed a yeast fitness of 0.565.
For C5G C29G C33A, the yeast fitness was ≤ 0.5.
For C5G C29G C34U, the yeast fitness was ≤ 0.5.
In the case of C5G C29G G52A G67A, the yeast fitness is reported as ≤ 0.5.
With C5G C29U the yeast fitness was 0.793.
For C5G C29U A37G C66U, the yeast fitness was 0.536.
For C5G C29U A43C U54G C60G C62U, the yeast fitness was ≤ 0.5.
With C5G C29U A70C the yeast fitness was 0.527.
C5G C29U C30A C66U gave a yeast fitness of 0.645.
Work on C5G C29U C33U G39C yielded a yeast fitness of 0.724.
C5G C29U G39A gave a yeast fitness of 0.671.
For C5G C30A A36G C61A, the yeast fitness was 0.592.
In the case of C5G C30A A36G U64C, the yeast fitness is reported as ≤ 0.5.
With C5G C30A A42C the yeast fitness was ≤ 0.5.
In the case of C5G C30G C66U, the yeast fitness is reported as ≤ 0.5.
C5G C30G G52A showed a yeast fitness of 0.523.
With C5G C30G G52C the yeast fitness was 0.519.
In the case of C5G C30G G56A G58C C61G, the yeast fitness is reported as ≤ 0.5.
For C5G C30G G67C, the yeast fitness was 0.543.
Variant C5G C30U has a yeast fitness of 0.799.
Work on C5G C30U A42G yielded a yeast fitness of 0.57.
In the case of C5G C30U C31G C61A A69U, the yeast fitness is reported as ≤ 0.5.
For C5G C30U C34U A37U G68C, the yeast fitness was ≤ 0.5.
With C5G C30U G44C the yeast fitness was ≤ 0.5.
With C5G C30U U32A C61G the yeast fitness was ≤ 0.5.
With C5G C31A A37C G48A G58C the yeast fitness was 0.565.
For C5G C31A C55U A65C A70U, the yeast fitness was ≤ 0.5.
In the case of C5G C31A G67C, the yeast fitness is reported as 0.62.
With C5G C31G C46A G63C A65U the yeast fitness was ≤ 0.5.
With C5G C31G G52C U54A C62G the yeast fitness was 0.5.
With C5G C31U A36C G38A G50A the yeast fitness was ≤ 0.5.
With C5G C31U A36C G38A G56A A70U the yeast fitness was ≤ 0.5.
With C5G C31U A36C G38A U54A the yeast fitness was ≤ 0.5.
In the case of C5G C31U C49G C66U, the yeast fitness is reported as ≤ 0.5.
For C5G C31U C60U A69G, the yeast fitness was ≤ 0.5.
With C5G C31U G58C C62A the yeast fitness was ≤ 0.5.
Variant C5G C31U G63A has a yeast fitness of 0.683.
For C5G C31U U32C U54G C55U C61U, the yeast fitness was ≤ 0.5.
C5G C33A gave a yeast fitness of 0.616.
In the case of C5G C33A A57G, the yeast fitness is reported as 0.59.
For C5G C33A G41C A65C, the yeast fitness was ≤ 0.5.
In the case of C5G C33G C55U, the yeast fitness is reported as 0.875.
Work on C5G C33G C60G C66G yielded a yeast fitness of 0.584.
For C5G C33G G67A, the yeast fitness was ≤ 0.5.
With C5G C33U the yeast fitness was 0.673.
For C5G C33U A57G, the yeast fitness was ≤ 0.5.
C5G C33U G56C showed a yeast fitness of 0.575.

— the RNAGym collection of RNA variant scans (doi:10.1126/science.aae0568)
